In ChEMBL document CHEMBL4270599, “Synthesis of a 3'-C-ethynyl-β-d-ribofuranose purine nucleoside library: Discovery of C7-deazapurine analogs as potent antiproliferative nucleosides” (Eur J Med Chem, 2018):

Experiments:
[1] = test system: SK-OV-3; assay: Cytotoxicity against human SKOV3 cells after 48 hrs by SRB assay; assay type: functional; details: SK-OV-3, 48 h
[2] = test system: MCF7; assay: Growth inhibition of human MCF7 cells assessed as cell growth at 10^-5 M incubated for 48 hrs by sulforhodamine B assay relative to control; assay type: functional; details: MCF7, 48 h, read-out: Activity
[3] = test system: SF-539; assay: Growth inhibition of human SF539 cells assessed as cell growth at 10^-8 M incubated for 48 hrs by sulforhodamine B assay relative to control; assay type: functional; details: SF-539, 48 h, read-out: Activity
[4] = test system: SK-OV-3; assay: Growth inhibition of human SKOV3 cells assessed as cell growth at 10^-7 M incubated for 48 hrs by sulforhodamine B assay relative to control; assay type: functional; details: SK-OV-3, 48 h, read-out: Activity
[5] = test system: COLO 205; assay: Cytotoxicity against human COLO205 cells after 48 hrs by SRB assay; assay type: functional; details: COLO 205, 48 h
[6] = test system: HL-60(TB); assay: Growth inhibition of human HL-60(TB) cells assessed as cell growth at 10^-6 M incubated for 48 hrs by sulforhodamine B assay relative to control; assay type: functional; details: HL-60, 48 h, read-out: Activity
[7] = test system: KM12; assay: Growth inhibition of human KM12 cells assessed as cell growth at 10^-6 M incubated for 48 hrs by sulforhodamine B assay relative to control; assay type: functional; details: KM12, 48 h, read-out: Activity
[8] = test system: SF-268; assay: Growth inhibition of human SF268 cells assessed as cell growth at 10^-5 M incubated for 48 hrs by sulforhodamine B assay relative to control; assay type: functional; details: SF-268, 48 h, read-out: Activity
[9] = test system: MDA-MB-435; assay: Growth inhibition of human MDA-MB-435 cells assessed as cell growth at 10^-7 M incubated for 48 hrs by sulforhodamine B assay relative to control; assay type: functional; details: MDA-MB-435, 48 h, read-out: Activity
[10] = test system: CCRF-CEM; assay: Cytotoxicity against human CCRF-CEM cells after 48 hrs by SRB assay; assay type: functional; details: for CC50: read-out: LC50 (the source's name)
[11] = test system: HL-60(TB); assay: Growth inhibition of human HL-60(TB) cells assessed as cell growth at 10^-7 M incubated for 48 hrs by sulforhodamine B assay relative to control; assay type: functional; details: HL-60, 48 h, read-out: Activity
[12] = test system: MCF7; assay: Growth inhibition of human MCF7 cells assessed as cell growth at 10^-4 M incubated for 48 hrs by sulforhodamine B assay relative to control; assay type: functional; details: MCF7, 48 h, read-out: Activity
[13] = test system: MDA-MB-231; assay: Cytotoxicity against human MDA-MB-231 cells after 48 hrs by SRB assay; assay type: functional; details: MDA-MB-231, 48 h
[14] = test system: HCT-116; assay: Growth inhibition of human HCT116 cells assessed as cell growth at 10^-5 M incubated for 48 hrs by sulforhodamine B assay relative to control; assay type: functional; details: HCT-116, 48 h, read-out: Activity
[15] = test system: Hs-578T; assay: Cytotoxicity against human Hs 578T cells after 48 hrs by SRB assay; assay type: functional; details: for CC50: read-out: pLC50 (the source's name) (converted)
[16] = test system: NCI-H322M; assay: Growth inhibition of human NCI-H322M cells assessed as cell growth at 10^-6 M incubated for 48 hrs by sulforhodamine B assay relative to control; assay type: functional; details: read-out: Activity
[17] = test system: Malme-3M; assay: Growth inhibition of human MALME-3M cells assessed as cell growth at 10^-7 M incubated for 48 hrs by sulforhodamine B assay relative to control; assay type: functional; details: read-out: Activity
[18] = test system: 786-0; assay: Growth inhibition of human 786-0 cells assessed as cell growth at 10^-8 M incubated for 48 hrs by sulforhodamine B assay relative to control; assay type: functional; details: 786-0, 48 h, read-out: Activity
[19] = test system: CCRF-CEM; assay: Growth inhibition of human CCRF-CEM cells assessed as cell growth at 10^-5 M incubated for 48 hrs by sulforhodamine B assay relative to control; assay type: functional; details: read-out: Activity
[20] = test system: NCI-H460; assay: Cytotoxicity against human NCI-H460 cells after 48 hrs by SRB assay; assay type: functional; details: NCI-H460, 48 h; for CC50: read-out: pLC50 (the source's name) (converted)
[21] = test system: HMEC-1; assay: Antiproliferative activity against HMEC1 cells after 4 days by Coulter counter method; assay type: cell-based; details: Homo sapiens, HMEC-1, 96 h
Summary of the method: (§1)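 Primary HUVEC, primary HMVEC-d and the HMEC-1 line seeded at 20,000 cells/well in gelatin-coated plates in EC growth medium (EGM2). After overnight incubation, 5-fold compound dilutions added. Cells proliferated four days with compound, then trypsinized and counted by Coulter counter to derive IC₅₀.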

[22] = test system: PC-3; assay: Growth inhibition of human PC3 cells assessed as cell growth at 10^-4 M incubated for 48 hrs by sulforhodamine B assay relative to control; assay type: functional; details: PC-3, 48 h, read-out: Activity
[23] = test system: A498; assay: Growth inhibition of human A498 cells assessed as cell growth at 10^-6 M incubated for 48 hrs by sulforhodamine B assay relative to control; assay type: functional; details: A498, 48 h, read-out: Activity
[24] = test system: Hs-578T; assay: Growth inhibition of human Hs 578T cells assessed as cell growth at 10^-8 M incubated for 48 hrs by sulforhodamine B assay relative to control; assay type: functional; details: read-out: Activity
[25] = test system: KM12; assay: Growth inhibition of human KM12 cells assessed as cell growth at 10^-7 M incubated for 48 hrs by sulforhodamine B assay relative to control; assay type: functional; details: KM12, 48 h, read-out: Activity
[26] = test system: SK-MEL-28; assay: Growth inhibition of human SK-MEL-28 cells assessed as cell growth at 10^-7 M incubated for 48 hrs by sulforhodamine B assay relative to control; assay type: functional; details: SK-MEL-28, 48 h, read-out: Activity
[27] = test system: OVCAR-5; assay: Growth inhibition of human OVCAR5 cells assessed as cell growth at 10^-7 M incubated for 48 hrs by sulforhodamine B assay relative to control; assay type: functional; details: OVCAR-5, 48 h, read-out: Activity
[28] = test system: OVCAR-5; assay: Growth inhibition of human OVCAR5 cells assessed as cell growth at 10^-5 M incubated for 48 hrs by sulforhodamine B assay relative to control; assay type: functional; details: OVCAR-5, 48 h, read-out: Activity
[29] = test system: KM12; assay: Growth inhibition of human KM12 cells assessed as cell growth at 10^-4 M incubated for 48 hrs by sulforhodamine B assay relative to control; assay type: functional; details: KM12, 48 h, read-out: Activity
[30] = test system: LOX IMVI; assay: Growth inhibition of human LOXIMVI cells assessed as cell growth at 10^-7 M incubated for 48 hrs by sulforhodamine B assay relative to control; assay type: functional; details: read-out: Activity
[31] = test system: K562; assay: Growth inhibition of human K562 cells assessed as cell growth at 10^-4 M incubated for 48 hrs by sulforhodamine B assay relative to control; assay type: functional; details: K562, 48 h, read-out: Activity
[32] = test system: Malme-3M; assay: Growth inhibition of human MALME-3M cells assessed as cell growth at 10^-8 M incubated for 48 hrs by sulforhodamine B assay relative to control; assay type: functional; details: read-out: Activity
[33] = Antiproliferative activity against HMVEC-d cells after 4 days by Coulter counter method; assay type: cell-based; details: Homo sapiens, 96 h; summary of the method: as §1
[34] = read-out: pLC50 (the source's name) (converted)
[35] = read-out: LC50 (the source's name)

C#C[C@@]1(O)[C@@H](CO)O[C@@H](n2ccc3c(N)ncnc32)[C@@H]1O
TGI ([1]; read-out: TGI): 5.24 µM
GI50 ([1]; read-out: pGI50 (converted)): 1.07 µM
CC50 [1, 34]: > 100 µM
TGI ([1]; read-out: pTGI (converted)): 5.25 µM
growth at 10 µM [2]: -4%
growth at 0.01 µM [3]: 92%
growth at 0.1 µM [4]: 92%
TGI ([5]; read-out: TGI): 2.67 µM
GI50 ([5]; read-out: pGI50 (converted)): 0.676 µM
CC50 [5, 34]: 8.91 µM
TGI ([5]; read-out: pTGI (converted)): 2.69 µM
growth at 1 µM [6]: 68%
growth at 1 µM [7]: 67%
growth at 10 µM [8]: 5%
growth at 0.1 µM [9]: 99%
CC50 [10]: > 100 µM
TGI ([10]; read-out: TGI): > 100 µM
GI50 ([10]; read-out: pGI50 (converted)): 2.29 µM
TGI ([10]; read-out: pTGI): > 100 µM
growth at 0.1 µM [11]: 105%
growth at 100 µM [12]: -53%
TGI ([13]; read-out: TGI): 5.89 µM
GI50 ([13]; read-out: pGI50 (converted)): 1.51 µM
CC50 [13, 34]: 83.2 µM
TGI ([13]; read-out: pTGI (converted)): 5.89 µM
growth at 10 µM [14]: 2%
TGI ([15]; read-out: TGI): > 100 µM
GI50 ([15]; read-out: pGI50 (converted)): 4.68 µM
CC50 [15]: > 100 µM
TGI ([15]; read-out: pTGI): > 100 µM
growth at 1 µM [16]: 58%
growth at 0.1 µM [17]: 97%
growth at 0.01 µM [18]: 91%
growth at 10 µM [19]: 14%
TGI ([20]; read-out: TGI): 10.6 µM
GI50 ([20]; read-out: pGI50 (converted)): 0.468 µM
CC50 [20]: > 100 µM
TGI ([20]; read-out: pTGI (converted)): 10.7 µM
IC50 [21]: 0.061 µM
growth at 100 µM [22]: -62%
growth at 1 µM [23]: 80%
growth at 0.01 µM [24]: 97%
growth at 0.1 µM [25]: 102%
growth at 0.1 µM [26]: 97%
growth at 0.1 µM [27]: 106%
growth at 10 µM [28]: -8%
growth at 100 µM [29]: -52%
growth at 0.1 µM [30]: 99%
growth at 100 µM [31]: 2%
growth at 0.01 µM [32]: 86%

C#C[C@@]1(O)[C@@H](CO)O[C@@H](n2cc(Cl)c3c(N)ncnc32)[C@@H]1O
GI50 ([1]; read-out: GI50): 0.119 to 0.171 µM
CC50 [1, 35]: > 100 µM
TGI ([1]; read-out: TGI): 0.467 to 0.573 µM
growth at 0.01 µM [3]: 88 to 92%
growth at 0.1 µM [4]: 56 to 72%
GI50 ([5]; read-out: GI50): 0.0712 to 0.157 µM
CC50 [5, 35]: 10 to 40.4 µM
TGI ([5]; read-out: TGI): 0.276 to 0.521 µM
growth at 1 µM [7]: 3 to 12%
growth at 10 µM [8]: 2 to 7%
growth at 0.1 µM [9]: 60 to 69%
GI50 ([10]; read-out: GI50): 0.239 to 0.257 µM
CC50 [10]: > 100 µM
TGI ([10]; read-out: TGI): > 100 µM
TGI ([10]; read-out: pTGI): > 100 µM
growth at 0.1 µM [11]: 19 to 47%
GI50 ([13]; read-out: GI50): 0.148 to 0.193 µM
CC50 [13, 35]: > 100 µM
TGI ([13]; read-out: TGI): 0.893 to 1.01 µM
growth at 10 µM [14]: 4%
GI50 ([15]; read-out: GI50): 0.463 to 2.48 µM
TGI ([15]; read-out: TGI): 7.01 to 100 µM
CC50 [15]: > 100 µM
growth at 1 µM [16]: 13 to 23%
growth at 0.1 µM [17]: 79 to 80%
IC50 [33]: < 0.00128 µM
growth at 0.01 µM [18]: 80 to 82%
growth at 10 µM [19]: 2 to 4%
TGI ([20]; read-out: TGI): 0.226 to 0.753 µM
CC50 [20]: > 100 µM
IC50 [21]: 0.0035 µM
growth at 1 µM [23]: -63%
growth at 0.01 µM [24]: 95 to 96%
growth at 0.1 µM [25]: 55 to 60%
growth at 0.1 µM [26]: 87 to 91%
growth at 0.1 µM [27]: 72 to 102%
growth at 10 µM [28]: 13 to 14%
growth at 100 µM [29]: 2 to 6%
growth at 0.1 µM [30]: 34 to 47%
growth at 100 µM [31]: 7 to 8%
growth at 0.01 µM [32]: 93 to 100%
